Assay results from ChEMBL document CHEMBL2021795, “Novel epigallocatechin gallate (EGCG) analogs activate AMP-activated protein kinase pathway and target cancer stem cells” (2012).
Activity calls are given as the source filed them. The calls are words filed in the database; no cut-off is given here.

Tests used:
[1] = test system: MDA-MB-231; assay: Induction of AMPKalpha phosphorylation at T172 residue in human MDA-MB-231 cells at 20 uM after 3 hrs by Western blotting analysis relative to control; type: cell-based
Summary of the method: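 MDA-MB-231 cells in DMEM/F12 (1:1) with 10% FBS at 37°C, 5% CO2. Compounds were given at 20 μM, metformin at 10 mM, for 3 h. Whole-cell lysates were run on SDS–PAGE, blotted to nitrocellulose and probed for phospho-AMPKα (T172), with ECL detection. Phospho-AMPKα was normalized to β-actin.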

[2] = test system: MDA-MB-231; assay: Antiproliferative activity against human MDA-MB-231 cells at 1 to 20 mM after 24 hrs by MTT assay; type: functional, cell-based
Summary of the method: (§1)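 MDA-MB-231 cells were grown in 96-well plates to 70–80% confluency. Compounds or metformin were added for 24 h at 37°C, then MTT read-out. Samples were run in triplicate in three independent experiments. Data are mean ± SD, expressed as percent of untreated control (100%).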

[3] = test system: MDA-MB-231; assay: Inhibition of mammosphere formation in human MDA-MB-231 cells at 10 mM after 7 days by inverted phase-contrast microscopy; type: functional; details: MDA-MB-231, 168 h
Summary of the method: (§2)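 Single MDA-MB-231 cells were seeded at 1,000 cells/well in ultra-low-attachment 6-well plates. Sphere medium was DMEM/F12 1:1 with B-27, N-2 and penicillin/streptomycin, topped up every 3–4 days. Cells were exposed to compounds or metformin for 7 days. Spheres were collected by centrifugation (300 g, 5 min) and counted under an inverted phase-contrast microscope. Mean of three experiments.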

[4] = test system: MDA-MB-231; assay: Inhibition of mammosphere formation in human MDA-MB-231 cells at 5 mM after 7 days by inverted phase-contrast microscopy; type: functional; details: MDA-MB-231, 168 h; summary of the method: as §2
[5] = test system: MDA-MB-231; assay: Induction of AMPKalpha phosphorylation at T172 residue in human MDA-MB-231 cells at 10 mM after 3 hrs by Western blotting analysis relative to control; type: cell-based
Summary of the method: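 MDA-MB-231 human breast cancer cells grown in DMEM/F12 (1:1) with 10% FBS, penicillin and streptomycin at 37°C, 5% CO2. Treated for 3 h, then whole-cell extracts separated by SDS–PAGE, blotted to nitrocellulose and detected by ECL. Phospho-AMPKα (T172) band normalized to β-actin.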

[6] = test system: MDA-MB-231; assay: Inhibition of mammosphere formation in human MDA-MB-231 cells at 20 uM after 7 days by inverted phase-contrast microscopy; type: functional; details: MDA-MB-231, 168 h; summary of the method: as §2
[7] = test system: MDA-MB-231; assay: Inhibition of mammosphere formation in human MDA-MB-231 cells at 10 uM after 7 days by inverted phase-contrast microscopy; type: functional; details: MDA-MB-231, 168 h; summary of the method: as §2
[8] = test system: MDA-MB-231; assay: Antiproliferative activity against human MDA-MB-231 cells after 24 hrs by MTT assay; type: functional, cell-based; summary of the method: as §1
[9] = test system: MDA-MB-231; assay: Cytotoxicity against human MDA-MB-231 cells assessed as CD44+high/CD24-low cells at 10 uM after 48 hrs by FACS-flow cytometry (reference value: 45%); type: functional
Summary of the method: (§3)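 MDA-MB-231 cells were cultured 5 days on low-adherent plates in sphere medium. Spheres were dissociated with accutase (37°C, 5 min), reseeded and treated with compounds for 48 h. Cells were detached with 0.02% EDTA/PBS and stained with anti-CD44-FITC and anti-CD24-PE or isotype controls for 30 min at 4°C in the dark. The CD44high/CD24low fraction was measured by flow cytometry. Mean of three experiments.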

[10] = test system: MDA-MB-231; assay: Induction of AMPKalpha-mediated up-regulation of p21 in human MDA-MB-231 cells at 5 to 40 uM after 3 hrs by Western blotting analysis relative to control; type: cell-based
Summary of the method: (§4)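 MDA-MB-231 cells grown in DMEM/F12 (1:1) with 10% FBS, penicillin/streptomycin at 37°C, 5% CO2. Exposed to compounds over a concentration series for 3 h. Whole-cell extracts were separated by SDS–PAGE and transferred to nitrocellulose. Blots were probed with the indicated antibodies (p-AMPKα, p-Raptor, p21, β-actin) and detected by ECL. p-AMPKα was normalized to β-actin.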

[11] = test system: MDA-MB-231; assay: Cytotoxicity against human MDA-MB-231 cells assessed as CD44+high/CD24-low cells after 48 hrs by FACS-flow cytometry (reference value: 45%); type: functional, cell-based; summary of the method: as §3
[12] = test system: MDA-MB-231; assay: Cytotoxicity against human MDA-MB-231 cells assessed as CD44+high/CD24-low cells at 20 uM after 48 hrs by FACS-flow cytometry (reference value: 45%); type: functional; summary of the method: as §3
[13] = test system: MDA-MB-231; assay: Activation of AMPKalpha in human MDA-MB-231 cells assessed as increase in Raptor S792 phosphorylation after 3 hrs by Western blotting analysis relative to control; type: cell-based; summary of the method: as §4
[14] = test system: MDA-MB-231; assay: Induction of AMPKalpha phosphorylation at T172 residue in human MDA-MB-231 cells after 3 hrs by Western blotting analysis relative to control; type: cell-based; summary of the method: as §4
[15] = Activation of AMPKalpha in human MDA-MB-231 cells assessed as suppression of mTOR pathway measuring decrease in p70-S6K T389 phosphorylation at 5 to 40 uM after 3 hrs by Western blotting analysis relative to control; type: cell-based

## CC(=O)Nc1ccc(C(=O)O[C@H]2Cc3ccccc3C[C@H]2OC(=O)c2ccc(NC(C)=O)cc2)cc1
[1]
  fold change (FC): 6

## CN(C)C(=N)NC(=N)N [METFORMIN]
[2]
  Activity: Active
[3]
  inhibition at 10000 µM: 67.6%
[4]
  inhibition at 5000 µM: 41.4%
[5]
  fold change (FC): 6.3

## O=C(O[C@@H]1Cc2c(O)cc(O)cc2O[C@@H]1c1cc(O)c(O)c(O)c1)c1cc(O)c(O)c(O)c1 [EPIGALOCATECHIN GALLATE]
[6]
  inhibition at 20 µM: 51.3%
[7]
  inhibition at 10 µM: 20.1%
[8]
  Activity: Active
[1]
  fold change (FC): 3.9

## CC(=O)Oc1cc(OC(C)=O)c2c(c1)O[C@H](c1cc(OC(C)=O)c(OC(C)=O)c(OC(C)=O)c1)[C@H](OC(=O)c1cc(OC(C)=O)c(OC(C)=O)c(OC(C)=O)c1)C2
[1]
  fold change (FC): 3.9

## O=C(O[C@H]1Cc2ccccc2C[C@H]1OC(=O)c1cc(O)cc(O)c1)c1cc(O)cc(O)c1
[1]
  fold change (FC): 5.1

## O=C(O[C@H]1Cc2ccccc2C[C@H]1OC(=O)c1cc(O)c(Br)c(O)c1)c1cc(O)c(Br)c(O)c1
[9]
  Activity: 30.5%
[10]
  Activity: Active
[11]
  Activity: Dose-dependent effect
[12]
  Activity: 18%
[13]
  Activity: Dose-dependent effect
[6]
  inhibition at 20 µM: 66.7%
[14]
  Activity: Dose-dependent effect
[7]
  inhibition at 10 µM: 45.1%
[15]
  Activity: Active
[8]
  Activity: Dose-dependent effect
[1]
  fold change (FC): 13.5

## O=C(O[C@H]1Cc2ccccc2C[C@H]1OC(=O)c1cc(O)c(O)c(O)c1)c1cc(O)c(O)c(O)c1
[1]
  fold change (FC): 5.1

## Nc1ccc(C(=O)O[C@H]2Cc3ccccc3C[C@H]2OC(=O)c2ccc(N)cc2)cc1
[9]
  Activity: 25.6%
[10]
  Activity: Active
[11]
  Activity: Dose-dependent effect
[12]
  Activity: 13.9%
[13]
  Activity: Dose-dependent effect
[6]
  inhibition at 20 µM: 73.3%
[14]
  Activity: Dose-dependent effect
[7]
  inhibition at 10 µM: 52.2%
[15]
  Activity: Active
[8]
  Activity: Dose-dependent effect
[1]
  fold change (FC): 13.7
